Experimental data collected from several papers.
Compare with care: the assays were run in different laboratories.
Cell line: HepG2
Effect on: cell growth or viability

Structure (SMILES) | technique | time | CC50 [µM]
COC1=CC2=[N+](C)CCc3c[nH]c(c32)C1=O | MTT | 72 h | 12.5
O=C1c2ccccc2-n2c1nc1ccccc1c2=O | ATP luminescence | – | 6 to 9
NC1=CC2=NCCc3c[nH]c(c32)C1=O | MTT | 72 h | 0.1
CCCCCCCNCC(O)c1cc(Cl)cc2c1-c1ccc(Cl)cc1C2 (racemic) | – | 48 h | 5.7
Cn1nc2c(=O)n(C3CC3)ncc2c1[C@](O)(c1cnc(C(F)(F)F)c(Cl)c1)C(F)(F)F | ATP luminescence | – | 38
COCC(=O)N1CCC[C@H](C(=O)NCc2nc(-c3cccnc3)cs2)C1 | ATP luminescence | 96 h | > 50
CCCCCCCCNC[C@@H](O)c1cc(Cl)cc2c1-c1ccc(Cl)cc1C2 | – | 48 h | 9
COCC(=O)N1CCCC(C(=O)NCc2nc(-c3ccccc3)cs2)C1 (racemic) | ATP luminescence | 96 h | > 50
CCCCCNC[C@@H](O)c1cc(Cl)cc2c1-c1ccc(Cl)cc1C2 | – | 48 h | 6
O=C1C(NCCc2c[nH]c3ccccc23)=CC2=NCCc3c[nH]c1c32 | MTT | 72 h | 4
CCOCC(=O)N1CCC[C@H](C(=O)NCc2nc(-c3ccccc3)cs2)C1 | ATP luminescence | 96 h | > 50
O[C@@H](CN[C@@H](COCC1CC1)Cc1ccccc1)c1cc(Cl)cc2c1-c1ccc(Cl)cc1C2 | – | 48 h | 19.9
O=C1C(NCCc2ccc(O)cc2)=CC2=NCCc3c[nH]c1c32 | MTT | 72 h | 4
CCCCCCNC[C@@H](O)c1cc(Cl)cc2c1-c1ccc(Cl)cc1C2 | – | 48 h | 6.3
COCC(=O)N1CCC[C@H](C(=O)NCc2nc(-c3ccc(C#N)cc3)cs2)C1 | ATP luminescence | 96 h | > 50
